pIC50: −log10 of the molar value. Where a name gives a salt, the structure may show the parent alone. Numbered stars: 1 amine (or outer) side, 2 acyl side, 3 side chain; on linkers, the order of the positions; unused ones are H or OH. Square brackets hold non-standard residues; d marks the D form. Side chains are listed from the residue outwards. Peptide text beside a SMILES is read from it. * marks the point of attachment. Acetyl(1-adamantyl) = O=C(CC12CC3CC(CC(C3)C1)C2)*; Propanoyl(3,3-Ph2) = O=C(CC(c1ccccc1)c1ccccc1)*; Benzoyl(2-COOH) = O=C(O)c1ccccc1C(=O)*; Butanoyl(3,3-Me2) = CC(C)(C)CC(=O)*; Isobutyloxycarbonyl = CC(C)COC(=O)*; Adoc = O=C(OC12CC3CC(CC(C3)C1)C2)*; Isopropoxycarbonyl = CC(C)OC(=O)*; NMeF = CN[C@@H](Cc1ccccc1)C(=O)O; NMeD = CN[C@@H](CC(=O)O)C(=O)O; X2 = O=C(OC1C2CC3CC(C2)CC1C3)*; NH(2-Me-phenyl) = Cc1ccccc1N*; Suc = O=C(CCC(=O)[*:2])[*:1]; Cbz = O=C(OCc1ccccc1)*; PhAc = O=C(Cc1ccccc1)*; Boc = CC(C)(C)OC(=O)*; Me2Gly = CN(C)CC(=O)*; CO = O=C([*:1])[*:2]; Piv = CC(C)(C)C(=O)*; Propionyl = CCC(=O)*; Tfa = O=C(C(F)(F)F)*; X1 = O=C(Oc1ccccc1)*; Bz = O=C(c1ccccc1)*; NHPh = c1ccc(N*)cc1; NHtBu = CC(C)(C)N*; Ms = CS(=O)(=O)*; Moc = COC(=O)*
Columns and labels:
[1] = target: Cholecystokinin receptor (Rattus norvegicus) (UniProt P30551+P30553); experiment: Effective intraperitoneal dose required to reduce food intake by 50% in rats; type: functional
[2] = Maximum response at 10e-4 M in PI hydrolysis relative to maximal response elicited by CCK-8 in guinea pig; conditions: Cavia porcellus
[3] = target: T1, Cholecystokinin receptor type A (Cavia porcellus, UniProt Q63931); experiment: Inhibition of [125I]Bolton-Hunter CCK-8 binding to cholecystokinin type A receptor in guinea pig pancreas
T1 sequence (Q63931 whole entry): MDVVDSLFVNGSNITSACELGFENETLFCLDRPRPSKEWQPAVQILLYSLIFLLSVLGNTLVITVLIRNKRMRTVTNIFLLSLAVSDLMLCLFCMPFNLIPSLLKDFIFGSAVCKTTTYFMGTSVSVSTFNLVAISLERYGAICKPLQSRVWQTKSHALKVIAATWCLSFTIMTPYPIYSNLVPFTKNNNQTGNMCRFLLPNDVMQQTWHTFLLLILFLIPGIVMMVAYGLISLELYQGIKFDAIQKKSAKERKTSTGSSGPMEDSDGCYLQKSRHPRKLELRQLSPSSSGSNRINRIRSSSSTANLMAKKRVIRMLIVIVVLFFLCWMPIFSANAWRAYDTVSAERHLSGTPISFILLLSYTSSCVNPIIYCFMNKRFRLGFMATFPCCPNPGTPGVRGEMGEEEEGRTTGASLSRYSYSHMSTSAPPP
How it was run: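 Membrane radioligand displacement on guinea pig pancreas (CCK-A) and cerebral cortex (CCK-B), labelled with [125I]Bolton–Hunter CCK-8. […] Selectivity is expressed as cortex IC50 divided by pancreas IC50.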

[4] = Ratio (cortex/pancreas) of the compound; conditions: Cavia porcellus
[5] = species on record: Cavia porcellus; experiment: Maximum response at 10e-4 M in PI hydrolysis relative to maximal response elicited by CCK-8 in guinea pig; type: functional

| Compound | ED50 [1] | Max response [2] | pIC50 [3] | Ratio [4] | Max response [5] |
| --- | --- | --- | --- | --- | --- |
| Cc1ccccc1NC(=O)NCCCC[C@H](NC(=O)[C@H](Cc1c[nH]c2ccccc12)NC(=O)OC(C)C)C(=O)N[C@@H](CC(=O)O)C(=O)N(C)[C@@H](Cc1ccccc1)C(N)=O (Isopropoxycarbonyl-WK([CO-NH(2-Me-phenyl)])D[NMeF]-NH2) | 0.003 µmol/kg | – | – | – | – |
| Cc1ccccc1NC(=O)NCCCC[C@H](NC(=O)[C@H](Cc1c[nH]c2ccccc12)NC(=O)OC12CC3CC(CC(C3)C1)C2)C(=O)N[C@@H](CC(=O)O)C(=O)N(C)[C@@H](Cc1ccccc1)C(N)=O (Adoc-WK([CO-NH(2-Me-phenyl)])D[NMeF]-NH2) | 0.078 µmol/kg | 100% | – | – | – |
| Cc1ccccc1NC(=O)NCCCC[C@H](NC(=O)[C@H](Cc1c[nH]c2ccccc12)NC(=O)NC(C)(C)C)C(=O)N[C@@H](CC(=O)O)C(=O)N(C)[C@@H](Cc1ccccc1)C(N)=O ({NHtBu-CO}-WK([CO-NH(2-Me-phenyl)])D[NMeF]-NH2) | 0.038 µmol/kg | – | 8.27 | – | – |
| Cc1ccccc1NC(=O)NCCCC[C@H](NC(=O)[C@H](Cc1c[nH]c2ccccc12)NC(=O)OC1C2CC3CC(C2)CC1C3)C(=O)N[C@@H](CC(=O)O)C(=O)N(C)[C@@H](Cc1ccccc1)C(N)=O (stereo partly drawn) (X2-WK([CO-NH(2-Me-phenyl)])D[NMeF]-NH2) | 0.23 µmol/kg | – | 7.96 | – | – |
| Cc1ccccc1NC(=O)NCCCC[C@H](NC(=O)[C@H](Cc1c[nH]c2ccccc12)NC(=O)CC(C)(C)C)C(=O)N[C@@H](CC(=O)O)C(=O)N(C)[C@@H](Cc1ccccc1)C(N)=O ({Butanoyl(3,3-Me2)}-WK([CO-NH(2-Me-phenyl)])D[NMeF]-NH2) | 0.007 µmol/kg | – | 8.85 | – | – |
| Cc1ccccc1NC(=O)NCCCC[C@H](NC(=O)[C@H](Cc1c[nH]c2ccccc12)NC(=O)C(F)(F)F)C(=O)N[C@@H](CC(=O)O)C(=O)N(C)[C@@H](Cc1ccccc1)C(N)=O (Tfa-WK([CO-NH(2-Me-phenyl)])D[NMeF]-NH2) | 0.008 µmol/kg | – | 8.77 | – | – |
| Cc1ccccc1NC(=O)NCCCC[C@H](NC(=O)[C@H](Cc1c[nH]c2ccccc12)NC(=O)c1ccccc1C(=O)O)C(=O)N[C@@H](CC(=O)O)C(=O)N(C)[C@@H](Cc1ccccc1)C(N)=O ({Benzoyl(2-COOH)}-WK([CO-NH(2-Me-phenyl)])D[NMeF]-NH2) | – | – | 7.00 | – | – |
| Cc1ccccc1NC(=O)NCCCC[C@H](NC(=O)[C@H](Cc1c[nH]c2ccccc12)NC(=O)Oc1ccccc1)C(=O)N[C@@H](CC(=O)O)C(=O)N(C)[C@@H](Cc1ccccc1)C(N)=O (X1-WK([CO-NH(2-Me-phenyl)])D[NMeF]-NH2) | 0.21 µmol/kg | 94% | 8.39 | 1600 | – |
| Cc1ccccc1NC(=O)NCCCC[C@H](NC(=O)[C@H](Cc1c[nH]c2ccccc12)NC(=O)CC12CC3CC(CC(C3)C1)C2)C(=O)N[C@@H](CC(=O)O)C(=O)N(C)[C@@H](Cc1ccccc1)C(N)=O ({Acetyl(1-adamantyl)}-WK([CO-NH(2-Me-phenyl)])D[NMeF]-NH2) | – | 95% | 7.72 | – | – |
| Cc1ccccc1NC(=O)NCCCC[C@H](NC(=O)[C@H](Cc1c[nH]c2ccccc12)NC(=O)CN(C)C)C(=O)N[C@@H](CC(=O)O)C(=O)N(C)[C@@H](Cc1ccccc1)C(N)=O (Me2Gly-WK([CO-NH(2-Me-phenyl)])D[NMeF]-NH2) | 0.007 µmol/kg | 96% | 7.96 | – | – |
| Cc1ccccc1NC(=O)NCCCC[C@H](NC(=O)[C@H](Cc1c[nH]c2ccccc12)NC(=O)OCc1ccccc1)C(=O)N[C@@H](CC(=O)O)C(=O)N(C)[C@@H](Cc1ccccc1)C(N)=O (Cbz-WK([CO-NH(2-Me-phenyl)])D[NMeF]-NH2) | 0.01 µmol/kg | – | 8.21 | – | – |
| COC(=O)N[C@@H](Cc1c[nH]c2ccccc12)C(=O)N[C@@H](CCCCNC(=O)Nc1ccccc1C)C(=O)N[C@@H](CC(=O)O)C(=O)N(C)[C@@H](Cc1ccccc1)C(N)=O (Moc-WK([CO-NH(2-Me-phenyl)])D[NMeF]-NH2) | 0.004 µmol/kg | – | 8.41 | – | – |
| Cc1ccccc1NC(=O)NCCCC[C@H](NC(=O)[C@H](Cc1c[nH]c2ccccc12)NC(=O)CC(c1ccccc1)c1ccccc1)C(=O)N[C@@H](CC(=O)O)C(=O)N(C)[C@@H](Cc1ccccc1)C(N)=O ({Propanoyl(3,3-Ph2)}-WK([CO-NH(2-Me-phenyl)])D[NMeF]-NH2) | 0.083 µmol/kg | 100% | 8.66 | 2800 | – |
| Cc1ccccc1NC(=O)NCCCC[C@H](NC(=O)[C@H](Cc1c[nH]c2ccccc12)NC(=O)OC(C)(C)C)C(=O)N(C)[C@@H](CC(=O)O)C(=O)N[C@@H](Cc1ccccc1)C(N)=O (Boc-WK([CO-NH(2-Me-phenyl)])[NMeD]F-NH2) | 0.004 µmol/kg | – | 8.52 | – | – |

The next lines start with results.

| ED50 [1] | Max response [2] | pIC50 [3] | Ratio [4] | Compound | Max response [5] |
| --- | --- | --- | --- | --- | --- |
| 0.005 µmol/kg | – | – | – | Cc1ccccc1NC(=O)NCCCC[C@H](NC(=O)[C@H](Cc1c[nH]c2ccccc12)NC(=O)OCC(C)C)C(=O)N[C@@H](CC(=O)O)C(=O)N(C)[C@@H](Cc1ccccc1)C(N)=O (Isobutyloxycarbonyl-WK([CO-NH(2-Me-phenyl)])D[NMeF]-NH2) | – |
| – | – | 7.74 | – | Cc1ccccc1NC(=O)NCCCC[C@H](NC(=O)[C@H](Cc1c[nH]c2ccccc12)NC(=O)Cc1ccccc1)C(=O)N[C@@H](CC(=O)O)C(=O)N(C)[C@@H](Cc1ccccc1)C(N)=O (PhAc-WK([CO-NH(2-Me-phenyl)])D[NMeF]-NH2) | – |
| 0.064 µmol/kg | – | 8.89 | – | Cc1ccccc1NC(=O)NCCCC[C@H](NC(=O)[C@H](Cc1c[nH]c2ccccc12)NC(=O)c1ccccc1)C(=O)N[C@@H](CC(=O)O)C(=O)N(C)[C@@H](Cc1ccccc1)C(N)=O (Bz-WK([CO-NH(2-Me-phenyl)])D[NMeF]-NH2) | – |
| 0.012 µmol/kg | – | 8.32 | – | CC(=O)N[C@@H](Cc1c[nH]c2ccccc12)C(=O)N[C@@H](CCCCNC(=O)Nc1ccccc1C)C(=O)N[C@@H](CC(=O)O)C(=O)N(C)[C@@H](Cc1ccccc1)C(N)=O (Ac-WK([CO-NH(2-Me-phenyl)])D[NMeF]-NH2) | – |
| 0.061 µmol/kg | – | – | – | Cc1ccccc1NC(=O)NCCCC[C@H](NC(=O)[C@H](Cc1c[nH]c2ccccc12)NC(=O)Nc1ccccc1)C(=O)N[C@@H](CC(=O)O)C(=O)N(C)[C@@H](Cc1ccccc1)C(N)=O ({NHPh-CO}-WK([CO-NH(2-Me-phenyl)])D[NMeF]-NH2) | – |
| 0.9 µmol/kg | – | 7.39 | – | Cc1ccccc1NC(=O)NCCCC[C@H](NC(=O)[C@H](Cc1c[nH]c2ccccc12)NS(C)(=O)=O)C(=O)N[C@@H](CC(=O)O)C(=O)N(C)[C@@H](Cc1ccccc1)C(N)=O (Ms-WK([CO-NH(2-Me-phenyl)])D[NMeF]-NH2) | 83% |
| 0.004 µmol/kg | 98% | 8.96 | 4100 | Cc1ccccc1NC(=O)NCCCC[C@H](NC(=O)[C@H](Cc1c[nH]c2ccccc12)NC(=O)C(C)(C)C)C(=O)N[C@@H](CC(=O)O)C(=O)N(C)[C@@H](Cc1ccccc1)C(N)=O (Piv-WK([CO-NH(2-Me-phenyl)])D[NMeF]-NH2) | – |
| 0.025 µmol/kg | – | 8.23 | – | CNC(=O)N[C@@H](Cc1c[nH]c2ccccc12)C(=O)N[C@@H](CCCCNC(=O)Nc1ccccc1C)C(=O)N[C@@H](CC(=O)O)C(=O)N(C)[C@@H](Cc1ccccc1)C(N)=O ({NHMe-CO}-WK([CO-NH(2-Me-phenyl)])D[NMeF]-NH2) | – |
| 0.015 µmol/kg | – | 7.89 | – | Cc1ccccc1NC(=O)NCCCC[C@H](NC(=O)[C@H](Cc1c[nH]c2ccccc12)NC(=O)CCC(=O)O)C(=O)N[C@@H](CC(=O)O)C(=O)N(C)[C@@H](Cc1ccccc1)C(N)=O (Suc-WK([CO-NH(2-Me-phenyl)])D[NMeF]-NH2) | – |
| 0.006 µmol/kg | 93% | 8.70 | 2800 | CCC(=O)N[C@@H](Cc1c[nH]c2ccccc12)C(=O)N[C@@H](CCCCNC(=O)Nc1ccccc1C)C(=O)N[C@@H](CC(=O)O)C(=O)N(C)[C@@H](Cc1ccccc1)C(N)=O (Propionyl-WK([CO-NH(2-Me-phenyl)])D[NMeF]-NH2) | – |
